Reference: ChEMBL document CHEMBL3297681, “Design, synthesis, and biological evaluations of tumor-targeting dual-warhead conjugates for a taxoid-camptothecin combination chemotherapy” (J Med Chem, 2014)

Key:
MX1 [1] = assay: Cytotoxicity against human MX1 cells overexpressing biotin receptor assessed as growth inhibition at 1:1 compound to camptothecin ratio after 72 hrs by MTT assay in presence of camptothecin; assay type: functional, cell-based; conditions: MX1, 72 h
Procedure, shortened: (§1)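 Cells were exposed simultaneously to an equimolar taxoid/camptothecin mixture for 72 h at 37 °C. Viability was read by MTT (0.5 mg/mL, 3 h, absorbance 570 nm). IC50 came from a four-parameter logistic fit of viability against concentration, in triplicate.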

MX1 [2] = assay: Cytotoxicity against human MX1 cells overexpressing biotin receptor assessed as growth inhibition pretreated for 24 hrs with camptothecin then incubated for 48 hrs by MTT assay in presence of camptothecin; assay type: functional, cell-based
Procedure, shortened: (§2)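 Cells were seeded at 8000–10000 per well and preincubated 24 h. Camptothecin serial dilutions were given first for 24 h at 37 °C. An equimolar amount of taxoid was then added for a further 48 h at 37 °C. Viability was read by MTT at 570 nm, and IC50 came from a four-parameter logistic fit, in triplicate.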

L1210 [3] = assay: Cytotoxicity against mouse L1210 cells overexpressing folate receptor assessed as growth inhibition pretreated for 24 hrs with camptothecin then incubated for 48 hrs by MTT assay in presence of camptothecin; assay type: functional, cell-based; procedure, shortened: as §2
[4] = Cytotoxicity against mouse ID8 cells overexpressing biotin receptor assessed as growth inhibition after 72 hrs by MTT assay; assay type: functional, cell-based
Procedure, shortened: (§3)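 Continuous 72 h exposure at 37 °C. Cells were seeded at 0.5–1.5 × 10^4 per well, and adherent lines were left to settle overnight before the medium was refreshed. DMSO was ≤1%. Read-out was MTT (0.5 mg/mL, 3 h), with formazan dissolved in 0.1 N HCl/2-propanol plus 10% Triton X-100 and absorbance read at 570 nm. IC50 came from a four-parameter logistic fit, in triplicate.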

MCF7 [5] = assay: Cytotoxicity against human MCF7 cells overexpressing biotin receptor assessed as growth inhibition after 72 hrs by MTT assay; assay type: functional, cell-based; procedure, shortened: as §3
L1210 [6] = assay: Cytotoxicity against mouse L1210 cells overexpressing folate receptor assessed as growth inhibition at 1:1 compound to camptothecin ratio after 72 hrs by MTT assay in presence of camptothecin; assay type: functional, cell-based; conditions: L1210, 72 h; procedure, shortened: as §1
MCF7 [7] = assay: Cytotoxicity against human MCF7 cells overexpressing biotin receptor assessed as growth inhibition at 1:1 compound to camptothecin ratio after 72 hrs by MTT assay in presence of camptothecin; assay type: functional, cell-based; conditions: MCF7, 72 h; procedure, shortened: as §1
[8] = Cytotoxicity against human WI38 cells assessed as growth inhibition after 72 hrs by MTT assay; conditions: WI-38, 72 h
MCF7 [9] = assay: Cytotoxicity against human MCF7 cells overexpressing biotin receptor assessed as growth inhibition treated for 24 hrs then incubated 48 hrs with camptothecin by MTT assay in presence of camptothecin; assay type: functional, cell-based
Procedure, shortened: (§4)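 Cells were seeded at 8000–10000 per well and preincubated 24 h. Taxoid was given first for 24 h at 37 °C. An equimolar amount of camptothecin was then added for another 48 h at 37 °C. Viability was read by MTT at 570 nm, and IC50 came from a four-parameter logistic fit, in triplicate.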

MCF7 [10] = assay: Cytotoxicity against human MCF7 cells overexpressing biotin receptor assessed as growth inhibition pretreated for 24 hrs with camptothecin then incubated for 48 hrs by MTT assay in presence of camptothecin; assay type: functional, cell-based; procedure, shortened: as §2
[11] = Cytotoxicity against mouse ID8 cells overexpressing biotin receptor assessed as growth inhibition pretreated for 24 hrs with camptothecin then incubated for 48 hrs by MTT assay in presence of camptothecin; assay type: functional, cell-based; procedure, shortened: as §2
L1210 [12] = assay: Cytotoxicity against mouse L1210 cells overexpressing biotin receptor assessed as growth inhibition after 72 hrs by MTT assay; conditions: L1210, 72 h
[13] = Cytotoxicity against mouse ID8 cells overexpressing biotin receptor assessed as growth inhibition treated for 24 hrs then incubated 48 hrs with camptothecin by MTT assay in presence of camptothecin; assay type: functional, cell-based; procedure, shortened: as §4
[14] = Cytotoxicity against mouse ID8 cells overexpressing biotin receptor assessed as growth inhibition at 1:1 compound to camptothecin ratio after 72 hrs by MTT assay in presence of camptothecin; assay type: functional, cell-based; conditions: ID8, 72 h; procedure, shortened: as §1
MX1 [15] = assay: Cytotoxicity against human MX1 cells overexpressing biotin receptor assessed as growth inhibition treated for 24 hrs then incubated 48 hrs with camptothecin by MTT assay in presence of camptothecin; assay type: functional, cell-based; procedure, shortened: as §4
L1210 [16] = assay: Cytotoxicity against mouse L1210 cells overexpressing folate receptor assessed as growth inhibition treated for 24 hrs then incubated 48 hrs with camptothecin by MTT assay in presence of camptothecin; assay type: functional, cell-based; procedure, shortened: as §4
MX1 [17] = assay: Cytotoxicity against human MX1 cells overexpressing biotin receptor assessed as growth inhibition after 72 hrs by MTT assay; assay type: functional, cell-based; procedure, shortened: as §3
[18] = Drug uptake in mouse ID8 cells at 10 uM after 10 hrs by confocal fluorescence microscopy analysis; assay type: ADME, cell-based; conditions: id8, 10 h
Procedure, shortened: (§5)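 Cells were incubated with 10 μM conjugate at 37 °C for 10 h, washed thoroughly, and resuspended in PBS. Internalization was imaged by confocal microscopy using camptothecin's intrinsic fluorescence.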

[19] = Cytotoxicity against mouse ID8 cells overexpressing biotin receptor assessed as growth inhibition after 24 hrs by MTT assay; assay type: functional, cell-based
MCF7 [20] = assay: Drug uptake in human MCF7 cells at 10 uM after 10 hrs by confocal fluorescence microscopy analysis; assay type: ADME, cell-based; conditions: mcf7, 10 h; procedure, shortened: as §5
MCF7 [21] = assay: Cytotoxicity against human MCF7 cells overexpressing biotin receptor assessed as growth inhibition after 24 hrs by MTT assay; assay type: functional, cell-based
Procedure, shortened: (§6)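 Conjugate was incubated with cells for 24 h at 37 °C, then removed by PBS washing. GSH-OEt (6 equiv to conjugate) in medium was added to release drug, followed by a further 48 h at 37 °C (72 h total). Read-out was MTT at 570 nm. IC50 came from a four-parameter logistic fit, in triplicate.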

L1210 [22] = assay: Cytotoxicity against mouse L1210 cells overexpressing folate receptor assessed as growth inhibition after 24 hrs by MTT assay; assay type: functional, cell-based; procedure, shortened: as §6
MX1 [23] = assay: Cytotoxicity against human MX1 cells overexpressing biotin receptor assessed as growth inhibition after 24 hrs by MTT assay; assay type: functional, cell-based; procedure, shortened: as §6
[24] = Cytotoxicity against human WI38 cells overexpressing biotin receptor assessed as growth inhibition after 72 hrs by MTT assay; assay type: functional, cell-based; conditions: wi-38; procedure, shortened: as §3
L1210 [25] = assay: Cytotoxicity against mouse L1210 cells overexpressing folate receptor assessed as growth inhibition after 72 hrs by MTT assay; assay type: functional, cell-based; procedure, shortened: as §3

Compound	IC50 ([4]; Mus musculus, ID8, 72 h)	IC50 (MCF7 [5]; Homo sapiens, MCF7, 72 h)	IC50 [8]	IC50 (L1210 [12])	IC50 (MX1 [17]; Homo sapiens, MX1, 72 h)	IC50 [24]	IC50 ([19]; id8)	IC50 (L1210 [25])	IC50 ([4]; id8)	IC50 (MCF7 [5]; mcf7)	IC50 (MCF7 [21]; mcf7)	IC50 (L1210 [22]; l1210)	IC50 (MX1 [17]; mx1)	IC50 (MX1 [23]; mx1)	further results
CC(=O)O[C@@]12CCO[C@@H]1C[C@H](O)[C@@]1(C)C(=O)[C@H](OC(=O)C3CC3)C3=C(C)[C@@H](OC(=O)[C@H](O)[C@H](C=C(C)C)NC(=O)OC(C)(C)C)C[C@@](O)([C@@H](OC(=O)c4ccccc4)[C@H]21)C3(C)C	1.11 nM	0.44 nM	5.89 nM	2.14 nM	2.01 nM	–	–	–	–	–	–	–	–	–	IC50 (MX1 [1]): 1.88 nM; IC50 (MX1 [2]): > 5000 nM; IC50 (L1210 [3]): 949 nM; IC50 (L1210 [6]): 4.14 nM; IC50 (MCF7 [7]): 0.4 nM; IC50 (MCF7 [9]): 0.33 nM; IC50 (MCF7 [10]): 79.2 nM; IC50 [11]: 110 nM; IC50 [13]: 0.96 nM; IC50 [14]: 1.02 nM; IC50 (MX1 [15]): 1.98 nM; IC50 (L1210 [16]): 3.51 nM
CC[C@@]1(OC(=O)Cc2ccccc2SSC(C)CCC(=O)NCCOCCOCCOCCn2cc(CNc3nc(NCCNC(=O)CCC(C)SSc4ccccc4CC(=O)O[C@@H](C(=O)O[C@H]4C[C@@]5(O)[C@@H](OC(=O)c6ccccc6)[C@@H]6[C@]7(OC(C)=O)CCO[C@@H]7C[C@H](O)[C@@]6(C)C(=O)[C@H](OC(=O)C6CC6)C(=C4C)C5(C)C)[C@H](C=C(C)C)NC(=O)OC(C)(C)C)nc(NCCOCCOCCOCCNC(=O)CCCC[C@@H]4SC[C@@H]5NC(=O)N[C@@H]54)n3)nn2)C(=O)OCc2c1cc1n(c2=O)Cc2cc3ccccc3nc2-1 (stereo not given in full)	23.4 nM	19 nM	742 nM	39.1 nM	51.7 nM	–	–	–	–	–	–	–	–	–	Drug uptake [18]: Active; IC50 ([19]; Mus musculus, ID8, 24 h): 5.7 nM; Drug uptake (MCF7 [20]): Active; IC50 (MCF7 [21]; Homo sapiens, MCF7, 24 h): 3.2 nM; IC50 (L1210 [22]; Mus musculus, L1210, 24 h): 7.4 nM; IC50 (MX1 [23]; Homo sapiens, MX1, 24 h): 9.8 nM
CC[C@@]1(OC(=O)CCC(=O)NCCOCCOCCOCCn2cc(CNc3nc(NCCNC(=O)CCC(C)SSc4ccccc4CC(=O)O[C@@H](C(=O)O[C@H]4C[C@@]5(O)[C@@H](OC(=O)c6ccccc6)[C@@H]6[C@]7(OC(C)=O)CCO[C@@H]7C[C@H](O)[C@@]6(C)C(=O)[C@H](OC(=O)C6CC6)C(=C4C)C5(C)C)[C@H](C=C(C)C)NC(=O)OC(C)(C)C)nc(NCCOCCOCCOCCNC(=O)CCCC[C@@H]4SC[C@@H]5NC(=O)N[C@@H]54)n3)nn2)C(=O)OCc2c1cc1n(c2=O)Cc2cc3ccccc3nc2-1 (stereo not given in full)	–	–	–	–	–	868 nM	10.3 nM	42.5 nM	25.6 nM	21.1 nM	9.4 nM	13.7 nM	65.1 nM	20.8 nM	–
CC(=O)O[C@@]12CCO[C@@H]1C[C@H](O)[C@@]1(C)C(=O)[C@H](OC(=O)C3CC3)C3=C(C)[C@@H](OC(=O)[C@H](OC(=O)Cc4ccccc4SSC(C)CCC(=O)NCCNc4nc(NCCOCCOCCOCCNC(=O)CCCC[C@@H]5SC[C@@H]6NC(=O)N[C@@H]65)nc(NCc5cn(CCOCCOCCOCCNC(=O)CCC(C)SSc6ccccc6CC(=O)Oc6ccccc6)nn5)n4)[C@H](C=C(C)C)NC(=O)OC(C)(C)C)C[C@@](O)([C@@H](OC(=O)c4ccccc4)[C@H]21)C3(C)C (stereo not given in full)	–	–	–	–	–	941 nM	15.6 nM	50.9 nM	26.7 nM	23.1 nM	9.9 nM	14.4 nM	66.9 nM	23.6 nM	–
CC[C@@]1(OC(=O)Cc2ccccc2SSC(C)CCC(=O)NCCOCCOCCOCCn2cc(CNc3nc(NCCNC(=O)CCC(C)SSc4ccccc4CC(=O)Oc4ccccc4)nc(NCCOCCOCCOCCNC(=O)CCCC[C@@H]4SC[C@@H]5NC(=O)N[C@@H]54)n3)nn2)C(=O)OCc2c1cc1n(c2=O)Cc2cc3ccccc3nc2-1 (stereo not given in full)	–	–	–	–	–	1440 nM	2390 nM	319 nM	> 5000 nM	1260 nM	538 nM	177 nM	> 5000 nM	> 5000 nM	–
CC[C@@]1(O)C(=O)OCc2c1cc1n(c2=O)Cc2cc3ccccc3nc2-1 [CAMPTOTHECIN]	474 nM	65.1 nM	786 nM	510 nM	1700 nM	–	–	–	–	–	–	–	–	–	–
